High-throughput results: PubChem BioAssay, Johns Hopkins Ion Channel Center
MrgX1 agonist: activates human MrgX1 receptor signaling; MrgX1-HEK293 cells, Fluo-4 calcium fluorescence, agonist mode; stronger effect = higher value; B-score at 10 µM; actives 0.44% (n = 310,000); AID 588627;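 active = calcium response B-score plate-corrected fluorescence ratio at least 3 library SD, with starting fluorescence B-score inside 5 SD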
Target sequence (Q96LB2 whole entry, looked up): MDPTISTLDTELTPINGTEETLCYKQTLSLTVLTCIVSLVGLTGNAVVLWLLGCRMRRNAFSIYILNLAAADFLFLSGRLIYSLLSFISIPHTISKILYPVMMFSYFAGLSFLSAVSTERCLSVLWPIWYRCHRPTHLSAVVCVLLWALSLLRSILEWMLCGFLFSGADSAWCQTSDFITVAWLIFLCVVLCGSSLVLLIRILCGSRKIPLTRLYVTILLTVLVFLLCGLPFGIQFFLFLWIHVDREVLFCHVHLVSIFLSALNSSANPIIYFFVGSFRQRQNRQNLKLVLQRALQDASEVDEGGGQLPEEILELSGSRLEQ
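Assay system: MrgX1-expressing HEK293 cells / Amount: fifteen thousand cells per well / Doses: test compound in the initial addition of three / Timing: cells plated overnight, dye loaded 0.5 h 37 °C, 0.5 h room temperature / Technique: kinetic calcium dye fluorescence, Fluo-4 NW / Control set: positive and negative controls per plate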
MrgX1 antagonist: human MrgX1 receptor antagonism, primary screen | Q96LB2 | MRGX1-HEK293 calcium flux, Fluo-4, BAM8-22 antagonism; stronger effect = lower value | B-score at 10 µM | actives 1.3% (n = 310,000);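 active = calcium-response B-score plate-corrected more than 3 library SD below zero, starting fluorescence within 5 deviations, no agonist response on first addition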;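 also: peak minus trough fluorescence over baseline after final BAM8-22 challenge near maximal dose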
RGS4 act: RGS4 potentiation or activation. actives 0.92% (n = 310,000). HEK293 M3R/inducible RGS4, carbachol calcium flux Fluo4; stronger effect = lower value. B-score at 10 µM. AID 463111;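 active = B-score of the integrated calcium signal more than 4 SD below the library mean, with starting fluorescence not abnormally high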;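 also: negative B-score means reduced calcium response which marks RGS4 activation or potentiation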
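Reagent: ECmax carbachol challenge; Test system: M3R-expressing HEK293 line, RGS4 induced by doxycycline; Schedule: overnight RGS4 induction, 30 min dye load 37 °C, 20 min compound RT; Detection: calcium dye Fluo4 fluorescence; Read-out: Agonist-evoked peak-minus-minimum fluorescence over baseline, integrated ratio, B score.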
RGS4 inh: inhibitors of human RGS4; actives 0.45% (n = 310,000); HEK293 M3R/RGS4 inducible, Fluo-4 calcium flux; stronger effect = higher value; triggered by carbachol at its EC20; AID 463165; B-score at 10 µM; P49798;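 active = B-score, a plate-corrected calcium signal, over three deviations above library mean, with baseline fluorescence within five deviations of library mean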;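 also: RGS4 expression induced by doxycycline in cells with stable M3 receptor; B-score is computed from the integrated fluorescence ratio over baseline after carbachol; higher B-score means a larger calcium signal and so more RGS4 inhibition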
Target sequence (P49798 whole entry, looked up): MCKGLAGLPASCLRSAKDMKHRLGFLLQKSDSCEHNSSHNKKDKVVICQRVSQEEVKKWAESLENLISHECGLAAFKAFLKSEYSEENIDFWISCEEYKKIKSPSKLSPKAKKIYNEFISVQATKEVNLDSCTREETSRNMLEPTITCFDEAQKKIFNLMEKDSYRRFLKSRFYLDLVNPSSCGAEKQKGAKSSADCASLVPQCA
MrgX1 allo act: allosterically activates human MrgX1 receptor signaling | MrgX1-HEK293, Fluo-4 calcium flux, FDSS; stronger effect = higher value | B-score at 10 µM | actives 0.63% (n = 310,000);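 active = plate-corrected calcium response at least 3 library SD above typical, normal starting fluorescence, not activating the receptor alone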;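 also: compound read alongside a low EC10 to EC30 dose of BAM8-22 agonist; peak minus trough fluorescence over baseline measured at the second addition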
RGS4 act valid: RGS4 activation, validation assay; shares compounds with RGS4 act; HEK293 M3R/RGS4 inducible, carbachol calcium flux Fluo4; inhibition, % at 10 µM; actives 89% (n = 1,100);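 active = inhibition above 3 SD of the buffer control wells, cut at about 41% in these data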;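 also: signal is the integrated peak-minus-minimum Fluo4 fluorescence over baseline ratio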
M3R Ca counter: activity in cells without induced RGS4 expression; AID 602283; HEK293 M3R non-induced RGS4, Fluo4 calcium flux; after carbachol challenge at its EC90; inhibition, % at 10 µM; shares compounds with RGS4 act; actives 82% (n = 1,100);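 active = inhibition exceeding 3 SD of buffer-only control wells, cut at about 26% in these data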;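 also: percent drop in integrated peak-minus-baseline over baseline Fluo4 ratio after carbachol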
The depositor's hits bear a star; i = inactive; . = no result given. A selection: hits, their analogues and other compounds. The true share with any hit is near 3.5%.

SMILES	MrgX1 agonist	MrgX1 antagonist	RGS4 act	RGS4 inh	MrgX1 allo act	RGS4 act valid	M3R Ca counter
CCCCCCC(Cl)(Cn1ccnc1)c1ccccc1 (stereo not drawn)	i	i	i	i	i	.	.
CCN(CC)CCCOC(=O)C(OC)(c1ccccc1)c1ccccc1	i	i	-11.1*	i	i	91.0*	86.3*
COc1ccc(CN2CCCC(C(=O)c3cccc(Cl)c3)C2)cc1 (stereo not drawn)	i	i	i	i	i	.	.
CCCCC(CC)COCCCN=Cc1c(O)[nH]c(=S)[nH]c1=O (stereo not drawn)	i	i	i	i	i	.	.
CCn1cc(C(=O)N2CCC3(CC2)OCCO3)c(=O)c2cc(S(=O)(=O)N3CCCC3)ccc21	i	i	i	i	i	.	.
O=C(N/N=C/c1c(O)n(CCc2ccc(F)cc2)c(=O)[nH]c1=O)c1ccccc1	i	i	i	i	i	.	.
OC(c1cccc(Cl)c1)(c1cccc(Cl)c1)C1CN2CCC1CC2 (stereo not drawn)	i	i	-13.8*	i	i	93.0*	93.3*
C[C@](N)(CCP(=O)(O)O)C(=O)O	i	i	.	.	i	.	.
CCN(CC)C(=O)c1ccc(NC(=O)Nc2ccccc2F)cc1	i	i	i	i	i	.	.
CN(C)CP(=O)(O)CN(C)C=O	i	i	i	i	i	.	.
COc1ccccc1CCNC(=O)CCC(=O)N1CC2C[C@@H](C1)Cn1c2cccc1=O	i	i	i	i	i	.	.
C[N+]12CCC(CC1)C(=C(c1ccccc1)c1ccccc1)C2	i	i	-8.85*	i	i	.	.
CN1CC(C(=O)c2ccc(Cl)cc2)C(c2ccc(Cl)cc2Cl)C1 (stereo not drawn)	i	i	i	i	i	.	.
CC1C(c2cccs2)=[N+]([O-])C(C)(C(=O)c2ccc(F)cc2)N1O (stereo not drawn)	i	i	i	i	i	.	.
CC[N+](C)(CC)CCCOC(=O)C(O)(c1ccccc1)C1CCCCC1 (stereo not drawn)	i	i	-7.08*	i	i	.	.
CCN(CC)S(=O)(=O)c1cc(NC(=O)C(C)N2CC=C(c3ccccc3)CC2)ccc1C (stereo not drawn)	i	i	-7.57*	i	i	79.0*	34.8*
O=C(c1ccc2c(c1)OCO2)C1CCCN(Cc2c(F)cccc2Cl)C1 (stereo not drawn)	i	i	-8.59*	i	i	92.5*	80.8*
CSc1ccc(C(=O)C2CCCN(Cc3cccnc3)C2)cc1 (stereo not drawn)	i	i	-8.48*	i	i	68.5*	26.3*
O=c1cc(C(F)(F)F)c2cc3c4c(c2o1)CCCN4CCC3	i	i	-9.07*	i	i	98.5*	94.3*
O=S(=O)(F)c1ccc2nc(-c3cccc(Sc4ccccc4)c3)cc(Cl)c2c1	i	i	i	i	i	.	.
CC1=Nc2ccccc2/C1=C/c1c(O)[nH]c(=O)[nH]c1=O	i	i	i	i	i	.	.
CCN(CC)S(=O)(=O)N1CCC(C(=O)N2CCC3(CC2)OCCO3)CC1	i	i	i	i	i	.	.
CCN(CC)c1ccc(N=Cc2c(O)n(Cc3ccco3)c(=O)[nH]c2=O)cc1	i	i	i	i	i	.	.
O=C(Nc1ccccc1Cl)OC1CN2CCC1CC2 (stereo not drawn)	i	i	-8.47*	i	i	88.0*	62.3*
O=C(c1cccc(Cl)c1)C1CCCN(Cc2cccc3cnccc23)C1 (stereo not drawn)	i	i	-7.63*	i	i	51.5*	83.8*
SMILES	MrgX1 agonist	MrgX1 antagonist	RGS4 act	RGS4 inh	MrgX1 allo act	RGS4 act valid	M3R Ca counter
O=C(O)C(O)(c1ccccc1)C1CCCCC1 (stereo not drawn)	i	i	i	i	i	.	.
CCc1cc2c(s1)N(CC(=O)OC)C(=O)CN=C2c1ccccc1OC	i	i	i	i	i	.	.
Cc1ccc(-c2cc(-c3ccc(C)cc3)[n+](C)o2)cc1	i	i	i	i	i	.	.
O=c1[nH]c(O)c(/C=C2/C=CC(c3cc(Cl)ccc3Cl)=N2)c(=O)[nH]1	i	-7*	i	i	i	.	.
CN(CC1COc2ccccc2O1)c1nc(-c2cccnc2)nc2ccccc12 (stereo not drawn)	i	i	-10.2*	i	i	90.5*	93.3*
O=[N+]([O-])O[C@H]1CO[C@H]2[C@@H]1OC[C@H]2O[N+](=O)[O-]	i	i	.	.	i	.	.
C[N+]12CCC(CC1)C(C(O)(c1cccc(Cl)c1)c1cccc(Cl)c1)C2 (stereo not drawn)	i	i	-9.15*	i	i	.	.
Clc1ccc2c(c1)C(OC1CN3CCC1CC3)c1ccccc1CS2 (stereo not drawn)	i	i	-8.62*	i	i	.	.
COC(=O)c1ccc(COc2cc(C)cc3oc(=O)c4c(c23)CCCC4)o1	i	i	-11.3*	i	i	79.0*	45.8*
C=CCC1(Nc2ccccc2)CC(C)N(C)CC1C (stereo not drawn)	i	i	-7.71*	i	i	59.0*	83.8*
CN1CCN(CCC(C#N)(c2ccccc2)c2ccccc2)CC1	i	i	-7.73*	i	i	93.5*	92.3*
CC(C)CC12CN3CCN(CC(C3)C1O)C2 (stereo not drawn)	i	i	i	i	i	.	.
Cc1cc(C)cc(N2C(=O)NC(=O)/C(=C\c3cccn3-c3ccc(Cl)cc3)C2=O)c1	i	i	i	i	i	.	.
CC(=O)N1CCC(N2CCCC(C(=O)c3cccc(Cl)c3)C2)CC1 (stereo not drawn)	i	i	-10*	i	i	79.5*	83.8*
Clc1ccccc1Nc1ncnc(-n2cccc2)n1	i	i	i	i	i	.	.
